Data published in ChEMBL document CHEMBL3739312, “Triazole-curcuminoids: A new class of derivatives for 'tuning' curcumin bioactivities?” (Bioorg Med Chem, 2016).
The source made the active and inactive calls. The rule behind the calls is not given here.

What was measured:
SH-SY5Y [1] = assay: Antiproliferative activity against human SH-SY5Y cells assessed as cell viability at 40 uM after 48 hrs relative to control; type: functional; conditions: read-out: Activity
How it was run: (§1)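 Single fixed concentration of 40 µM against HeLa or SH-SY5Y cells; viability given as mean ± S.E.M., n = 8 from two separate experiments.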

HeLa [2] = assay: Antiproliferative activity against human HeLa cells assessed as cell viability at 40 uM after 48 hrs relative to control; type: functional; conditions: read-out: Activity; how it was run: as §1
SH-SY5Y [3] = assay: Antiproliferative activity against human SH-SY5Y cells assessed as cell viability after 48 hrs; type: functional, cell-based
HeLa [4] = assay: Antiproliferative activity against human HeLa cells assessed as cell viability after 48 hrs; type: functional, cell-based
HeLa [5] = assay: Inhibition of TNFalpha-induced NFkappaB activation assessed as TNFalpha-induced transcription level in human HeLa cells at 30 uM incubated for 6 hrs by luciferase reporter gene assay; type: cell-based; design: scale not given: the % may be the effect or the level left
How it was run: (§2)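 HeLa NF-κB luciferase reporter: cells plated at 5 × 10³/well; after 8 h, TNFα (20 ng/mL) applied for 6 h with or without compound. Firefly luciferase normalized to pRLTK Renilla by dual-luciferase read-out; n = 6–11 from 3–6 experiments.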

HeLa [6] = assay: Cell cycle arrest in human HeLa cells assessed as accumulation at […] phase at IC50 to 2 times IC50 after 16 hrs by FACS analysis; type: functional, cell-based
How it was run: (§3)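 HeLa cells seeded at 6 × 10⁵ cells/well, starved overnight, then exposed at IC50, 2× and 3× IC50 for 8 h or 16 h. Cells fixed in 70% EtOH overnight at −20 °C, then RNase-treated (100 µg/mL, 1 h, 37 °C) before cell-cycle phase analysis.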

Tubulin (Homo sapiens) [7] = target: T1, Tubulin (Homo sapiens) (UniProt P68371+Q9H4B7+P0DPH7+P68366+Q13509+Q71U36+P04350+Q3ZCM7+P07437+P68363+Q9BQE3+Q6PEY2+Q13885+Q9BVA1+Q9BUF5); assay: Inhibition of tubulin (unknown origin) polymerization up to 60 uM; type: protein-complex assay
How it was run: (§4)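 Cell-free fluorescence-based tubulin polymerization kit; compound tested from 10 µM up to 60 µM.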

HeLa [8] = assay: Cell cycle arrest in human HeLa cells at IC50 to 2 times IC50 after 8 hrs by FACS analysis; type: functional, cell-based; how it was run: as §3
Tubulin (Homo sapiens) [9] = target: T1, Tubulin (Homo sapiens); assay: Inhibition of tubulin polymerization in human HeLa cells assessed as increase in soluble fraction incubated for 16 hrs by cellular assay; type: cell-based
How it was run: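 HeLa cells exposed 16 h; proteins extracted in presence of paclitaxel, pelletable and soluble fractions separated and resolved by SDS–PAGE.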

Tubulin (Homo sapiens) [10] = target: T1, Tubulin (Homo sapiens); assay: Inhibition of tubulin (unknown origin) polymerization at 10 uM; type: protein-complex assay; how it was run: as §4
HeLa [11] = assay: Potentiation of TNFalpha-induced NFkappaB activation in human HeLa cells at 3 uM incubated for 6 hrs by luciferase reporter gene assay; type: cell-based; how it was run: as §2

Row | Structure (SMILES) | viability at 40 µM (SH-SY5Y [1]) [%] | viability at 40 µM (HeLa [2]) [%] | IC50 (SH-SY5Y [3]) [µM] | IC50 (HeLa [4]) [µM] | Activity (HeLa [5]) [%] | Activity (HeLa [6]) | Activity (Tubulin (Homo sapiens) [7]) | Activity (HeLa [8]) | inhibition (Tubulin (Homo sapiens) [9]) | inhibition (Tubulin (Homo sapiens) [7]) | Activity (Tubulin (Homo sapiens) [10]) | fold change (FC) (HeLa [11])
1 | COc1cccc(/C=C/c2cn(/C=C/c3ccc(O)cc3)nn2)c1 | 37.9 | 30.4 | 9 | 17.2 | 61.5 | – | – | – | – | – | – | –
2 | COc1ccc(/C=C/c2cn(/C=C/c3ccc(O)cc3)nn2)cc1 | 25.7 | 66.3 | 11.3 | 34 | 131 | – | – | – | – | – | – | –
3 | COc1cccc(/C=C/c2cn(/C=C/c3ccccc3)nn2)c1 | 88.7 | 93.9 | – | – | 87 | – | – | – | – | – | – | –
4 | COc1cc(/C=C/n2cc(/C=C/c3cc(OC)c(OC)c(OC)c3)nn2)ccc1O | 23.5 | 23 | 7.8 | 13.6 | 27.5 | Active | inactive | inactive | inactive | – | – | –
5 | Oc1ccc(/C=C/n2cc(/C=C/c3ccccc3)nn2)cc1 | 48 | 50.7 | – | – | 88.9 | – | – | – | – | – | – | –
6 | COc1cc(/C=C/n2cc(/C=C/c3ccc(O)cc3)nn2)ccc1O | 50.3 | 83.5 | – | – | 73.2 | – | – | – | – | – | – | –
7 | COc1cc(/C=C/n2cc(/C=C/c3ccccc3)nn2)ccc1O | 86.7 | 84.3 | – | – | 144 | – | – | – | – | – | – | –
8 | COc1ccc(/C=C/c2cn(/C=C/c3ccc(O)c(OC)c3)nn2)cc1O | 18.1 | 7.9 | 6.9 | 11.7 | 15.3 | Active | inactive | inactive | inactive | – | – | –
9 | Oc1ccc(/C=C/c2cn(/C=C/c3ccc(O)cc3)nn2)cc1 | 49.6 | 55.3 | – | – | 112 | – | – | – | – | – | – | –
10 | COc1cc(/C=C/C(=O)CC(=O)/C=C/c2ccc(O)c(OC)c2)ccc1O [CURCUMIN] | 22.6 | 42.5 | 16.1 | 21.8 | 60.5 | Active | – | inactive | inactive | Active | inactive | –
11 | Oc1ccc(/C=C/c2cn(/C=C/c3ccccc3)nn2)cc1 | 70.6 | 39.5 | – | – | 85.4 | – | – | – | – | – | – | –
12 | COc1cc(/C=C/c2cn(/C=C/c3ccccc3)nn2)cc(OC)c1OC | 69.2 | 52.1 | – | – | 65.3 | – | – | – | – | – | – | –
13 | COc1cccc(/C=C/n2cc(/C=C/c3cc(OC)c(OC)c(OC)c3)nn2)c1 | 99.9 | 77.9 | – | – | 42.2 | – | inactive | – | inactive | – | – | –
14 | COc1ccc(/C=C/c2cn(/C=C/c3cccc(OC)c3)nn2)cc1 | 52 | 55.1 | – | – | 81.3 | – | – | – | – | – | – | –
15 | Oc1ccc(/C=C/c2cn(/C=C/c3ccccc3)nn2)cc1O | 40.1 | 18.4 | – | – | 167 | – | – | – | – | – | – | –
16 | COc1cc(/C=C/c2cn(/C=C/c3ccc(O)cc3)nn2)cc(OC)c1OC | 21.3 | 19.2 | 1.7 | 1.5 | 14.6 | Active | inactive | inactive | inactive | – | – | –
17 | COc1cccc(/C=C/n2cc(/C=C/c3ccc(O)c(O)c3)nn2)c1 | 27.7 | 16.6 | 17 | 18.7 | 97 | – | – | – | – | – | – | –
18 | C(=C\c1cn(/C=C/c2ccccc2)nn1)/c1ccccc1 | 118 | 70 | – | – | 79.9 | – | – | – | – | – | – | –
19 | COc1cc(/C=C/c2cn(/C=C/c3ccccc3)nn2)ccc1O | 110 | 79.5 | – | – | 138 | – | – | – | – | – | – | –
20 | COc1cccc(/C=C/n2cc(/C=C/c3ccc(O)c(OC)c3)nn2)c1 | 66.3 | 66.9 | – | – | 57 | – | – | – | – | – | – | –
21 | COc1cc(/C=C/c2cn(/C=C/c3ccc(O)cc3)nn2)ccc1O | 55.4 | 56.8 | – | – | 96 | – | – | – | – | – | – | –
22 | COc1ccc(/C=C/c2cn(/C=C/c3ccc(O)c(OC)c3)nn2)cc1 | 50 | 67.9 | – | – | 146 | – | – | – | – | – | – | –
23 | Oc1ccc(/C=C/n2cc(/C=C/c3ccc(O)c(O)c3)nn2)cc1 | 60.4 | 60.1 | – | – | 124 | – | – | – | – | – | – | –
24 | COc1cccc(/C=C/n2cc(/C=C/c3ccc(O)cc3)nn2)c1 | 68.9 | 41.9 | – | – | 94.3 | – | – | – | – | – | – | –
25 | COc1cccc(/C=C/n2cc(/C=C/c3ccccc3)nn2)c1 | 107 | 82.1 | – | – | 76.1 | – | – | – | – | – | – | –
26 | COc1cc(/C=C/c2cn(/C=C/c3ccc(O)c(OC)c3)nn2)ccc1O | 36.1 | 50.5 | 17.8 | 36.4 | 48 | – | inactive | – | inactive | – | – | 2
27 | COc1cccc(/C=C/c2cn(/C=C/c3ccc(O)c(OC)c3)nn2)c1 (mixture of isomers) | 65.3 | 38.7 | – | – | 88.9 | – | – | – | – | – | – | –
28 | COc1cccc(/C=C/c2cn(/C=C/c3cccc(OC)c3)nn2)c1 | 71.4 | 92.8 | – | – | 71 | – | – | – | – | – | – | –
29 | COc1ccc(/C=C/c2cn(/C=C/c3ccccc3)nn2)cc1 | 126 | 69.2 | – | – | 74.5 | – | – | – | – | – | – | –
